In ChEMBL document CHEMBL4330056, “Synthesis and Cytotoxic and Antiviral Profiling of Pyrrolo- and Furo-Fused 7-Deazapurine Ribonucleosides” (J Med Chem, 2018):
Active and inactive are the calls of the source. The calls are words filed in the database; no cut-off is given here.

Legend:
[1] = molecular target: T1, Adenosine kinase (Homo sapiens, UniProt P55263); assay: Drug metabolism in human BJ cells assessed as ADK-mediated compound phosphorylation level per 5x10^5 cells at 10 umol/L after 3 hrs by UPLC-MS/MS analysis; format: ADME, cell-based; details: 10 µM
Summary of the method: (§1)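 BJ (normal) and HCT116 (malignant) cells exposed to nucleoside at 1 or 10 μmol/L for 1 or 3 h. Intracellular nucleoside and its monophosphate quantified against synthetic monophosphate standards. Values given as pmol per 5 × 10^5 cells.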

[2] = molecular target: T1, Adenosine kinase; assay: Drug metabolism in human HCT116 cells assessed as ADK-mediated compound phosphorylation level per 5x10^5 cells at 10 umol/L after 3 hrs by UPLC-MS/MS analysis; format: ADME, cell-based; details: 10 µM; summary of the method: as §1
[3] = molecular target: T1, Adenosine kinase; assay: Drug metabolism in human BJ cells assessed as ADK-mediated compound phosphorylation level per 5x10^5 cells at 1 umol/L after 3 hrs by UPLC-MS/MS analysis; format: ADME, cell-based; details: 1 µM; summary of the method: as §1
[4] = molecular target: T1, Adenosine kinase; assay: Drug metabolism in human BJ cells assessed as ADK-mediated compound phosphorylation level per 5x10^5 cells at 1 umol/L after 1 hr by UPLC-MS/MS analysis; format: ADME, cell-based; details: 1 µM; summary of the method: as §1
[5] = molecular target: T1, Adenosine kinase; assay: Drug metabolism in human HCT116 cells assessed as ADK-mediated compound phosphorylation level per 5x10^5 cells at 1 umol/L after 1 hr by UPLC-MS/MS analysis; format: ADME, cell-based; details: 1 µM; summary of the method: as §1
[6] = molecular target: T1, Adenosine kinase; assay: Drug metabolism in human BJ cells assessed as ADK-mediated compound phosphorylation level per 5x10^5 cells at 10 umol/L after 1 hr by UPLC-MS/MS analysis; format: ADME, cell-based; details: 10 µM; summary of the method: as §1
[7] = molecular target: T1, Adenosine kinase; assay: Drug metabolism in human HCT116 cells assessed as ADK-mediated compound phosphorylation level per 5x10^5 cells at 1 umol/L after 3 hrs by UPLC-MS/MS analysis; format: ADME, cell-based; details: 1 µM; summary of the method: as §1
[8] = molecular target: T1, Adenosine kinase; assay: Drug metabolism in human HCT116 cells assessed as ADK-mediated compound phosphorylation level per 5x10^5 cells at 10 umol/L after 1 hr by UPLC-MS/MS analysis; format: ADME, cell-based; details: 10 µM; summary of the method: as §1
[9] = test system: DNA; assay: Induction of DNA damage in human U2OS cells transfected with 53BP1-GFP fusion gene assessed as increase in number of foci per nucleus measured at 1 hr intervals for 11 hrs by fluorescence-based assay; format: functional, cell-based
Summary of the method: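 U2OS osteosarcoma reporter line stably expressing 53BP1-GFP treated up to 11 h, with etoposide as the double-strand-break reference. 53BP1 foci in nuclei imaged by confocal microscopy (40× objective).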

T1 sequence (P55263 whole entry): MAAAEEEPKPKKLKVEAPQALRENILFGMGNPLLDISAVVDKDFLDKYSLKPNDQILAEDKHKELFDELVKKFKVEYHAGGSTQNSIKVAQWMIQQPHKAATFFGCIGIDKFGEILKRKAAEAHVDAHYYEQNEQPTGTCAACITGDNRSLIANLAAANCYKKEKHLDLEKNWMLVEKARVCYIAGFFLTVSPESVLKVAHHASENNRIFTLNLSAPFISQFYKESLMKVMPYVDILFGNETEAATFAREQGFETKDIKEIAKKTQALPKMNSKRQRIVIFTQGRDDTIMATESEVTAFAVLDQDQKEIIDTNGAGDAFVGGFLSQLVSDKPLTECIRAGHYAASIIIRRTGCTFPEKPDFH

Row | Compound | Drug metabolism [1] [pmol] | Drug metabolism [2] [pmol] | Drug metabolism [3] [pmol] | Drug metabolism [4] [pmol] | Drug metabolism [5] [pmol] | Drug metabolism [6] [pmol] | Drug metabolism [7] [pmol] | Drug metabolism [8] [pmol] | Activity [9]
1 | Cc1ncnc2c1c1occc1n2[C@@H]1O[C@H](COP(=O)([O-])O)[C@@H](O)[C@H]1O.[Na+] | 4920.41 | 12533.33 | 241.05 | 223.51 | 511.81 | 4488.64 | 1167.4 | 9531.67 | 
2 | Cc1ncnc2c1c1c(ccn1C)n2[C@@H]1O[C@H](COP(=O)([O-])O)[C@@H](O)[C@H]1O.[Na+] | 5041.67 | 12049.83 | 332.63 | 220.92 | 466.96 | 1531.57 | 1079.19 | 8868.83 | 
3 | COc1cc([C@@H]2c3cc4c(cc3[C@@H](O[C@@H]3O[C@@H]5CO[C@@H](C)O[C@H]5[C@H](O)[C@H]3O)[C@H]3COC(=O)[C@H]23)OCO4)cc(OC)c1O |  |  |  |  |  |  |  |  | Active
